We go through seven compounds from ChEMBL document CHEMBL4002556, “Acetophenone Monomers from Acronychia trifoliolata” (J Nat Prod, 2016).

Where only a bound is given, the exact number is not on record here.

Common to all, as to type: functional, cell-based
Experiment [1] relates to A549. Put plainly: Cytotoxicity against human A549 cells assessed as growth inhibition after 48 hrs by SRB assay. The following applies: A549, 48 h. An outline of the steps: (§1)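 Sulforhodamine B (SRB) read-out of antiproliferative effect. IC50 is the concentration giving 50% reduction relative to untreated cells, determined separately for each cell line.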
Background: In SRB staining, fixed cells bind dye roughly in proportion to their protein.

Experiment [2] relates to KB. The experiment is described as follows: Cytotoxicity against human KB cells assessed as growth inhibition after 48 hrs by SRB assay. An outline of the steps: as §1
The nature of experiment [3]: Cytotoxicity against human KBVIN cells assessed as growth inhibition after 48 hrs by SRB assay. An outline of the steps:
as §1

Experiment [4] relates to MDA-MB-231. The experiment is described as follows: Cytotoxicity against human MDA-MB-231 cells assessed as growth inhibition after 48 hrs by SRB assay. The following applies: MDA-MB-231, 48 h. An outline of the steps:
as §1

Experiment [5] deals with MCF7. Put plainly: Cytotoxicity against human MCF7 cells assessed as growth inhibition after 48 hrs by SRB assay. The following applies: MCF7, 48 h.

What is called IC50 is the concentration needed to halve the response being measured. With `COc1c2c(c(CC=C(C)C)c(O)c1C(C)=O)OC(C(C)(C)O)C2` (stereo not drawn), the IC50 in experiment [1], in experiment [2], in experiment [3], in experiment [4] and in experiment [5] was greater than 40 µM each time.
Take `COc1c(CC=C(C)C)c2c(c(O)c1C(C)=O)CC(O)C(C)(C)O2` (stereo not drawn): the half-inhibitory concentration (IC50) was greater than 40 µM in experiment [1]; 38.5 µM in experiment [2]; 39.7 µM in experiment [3]; greater than 40 µM in experiment [4]; greater than 40 µM in experiment [5].
As for `COc1c2c(c(CCC(C)C)c(O)c1C(C)=O)OC(C)(C)C(O)C2` (stereo not drawn), the IC50 in experiment [1] was 19.9 µM; in experiment [2], 20.4 µM; in experiment [3] it was 16.2 µM; in experiment [4], 22.6 µM; in experiment [5], 19.4 µM.
On to `COc1c2c(c(CC=C(C)C)c(O)c1C(C)=O)OC(C)(C)C(O)C2` (stereo not drawn), for which the IC50 is 26.6 µM in experiment [1]; 25.6 µM in experiment [2]; 19.2 µM in experiment [3]; greater than 40 µM in experiment [4]; 30.8 µM in experiment [5].
For the compound `COc1c(CC=C(C)C)c(O)c2c(c1C(C)=O)OC(C)(C)C(O)C2` (stereo not drawn), the IC50 in experiment [1], in experiment [2], in experiment [3], in experiment [4] and in experiment [5] was greater than 40 µM throughout.
For `CC(=O)O[C@H]1C(=O)[C@@]2(C)[C@H]([C@H](OC(=O)c3ccccc3)[C@]3(O)C[C@H](OC(=O)[C@H](O)[C@@H](NC(=O)c4ccccc4)c4ccccc4)C(C)=C1C3(C)C)[C@]1(OC(C)=O)CO[C@@H]1C[C@@H]2O` [PACLITAXEL], the IC50 in experiment [1] was 0.00099 µM; in experiment [2], 0.0008 µM; in experiment [3], 1.9 µM.
Regarding `COc1c(CC=C(C)C)c2c(c(O)c1C(C)=O)CC(C(C)(C)O)O2` (stereo not drawn), the IC50 in experiment [1], in experiment [2], in experiment [3], in experiment [4] and in experiment [5] was greater than 40 µM each time.
